We go through 22 compounds from ChEMBL document CHEMBL1144302, “Triaryl bis-sulfones as a new class of cannabinoid CB2 receptor inhibitors: identification of a lead and initial SAR studies” (Bioorg Med Chem Lett, 2005).

A short description of test [1]: Binding affinity for cannabinoid receptor 2 was determined by using [35S]GTP-gamma-S, as radioligand. The format is functional, Homo sapiens. The gist of the method:
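Human CB2 co-expressed with Gαi3 and β1γ2 in Sf9 cell membranes (7–14 pmol/mg receptor). Triplicate serial dilutions were incubated with membranes, 0.3 nM [35S]GTPγS and GDP in 20 mM HEPES, 100 mM NaCl, 5 mM MgCl2, 0.2% (w/v) lipid-free BSA, pH 7.4, for 30 min at 30°C. Reactions were stopped by filtration, and filters were washed 10× at room temperature with 20 mM HEPES/10 mM sodium pyrophosphate. Bound label was counted by liquid scintillation.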

Test [2] concerns the target Cannabinoid receptor 1 (Homo sapiens, UniProt P21554). Nature of the test: Binding affinity for cannabinoid receptor 1.
Test [3] has as its target Cannabinoid receptor (Homo sapiens) (UniProt P34972+P21554). Kind of test: Selectivity of cannabinoid receptor 2 over cannabinoid receptor 1. The class given is protein assay.
In test [4] the target is Cannabinoid receptor 2 (Homo sapiens, UniProt P34972). Nature of the test: Binding affinity for human cannabinoid receptor 2 was determined by using [3H]CP-55940 as radioligand.
Sequence of Cannabinoid receptor 2 (P34972 whole entry): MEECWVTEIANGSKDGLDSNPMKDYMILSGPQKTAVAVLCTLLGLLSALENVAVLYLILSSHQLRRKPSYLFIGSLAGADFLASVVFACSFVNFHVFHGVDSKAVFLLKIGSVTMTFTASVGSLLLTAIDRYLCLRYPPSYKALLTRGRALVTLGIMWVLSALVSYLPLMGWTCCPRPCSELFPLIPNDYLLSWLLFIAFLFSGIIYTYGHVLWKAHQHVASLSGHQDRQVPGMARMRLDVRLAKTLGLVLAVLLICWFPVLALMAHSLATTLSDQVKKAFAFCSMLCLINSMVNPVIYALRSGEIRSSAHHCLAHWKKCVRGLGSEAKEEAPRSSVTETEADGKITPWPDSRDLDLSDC

Sequence of Cannabinoid receptor 1 (P21554 whole entry): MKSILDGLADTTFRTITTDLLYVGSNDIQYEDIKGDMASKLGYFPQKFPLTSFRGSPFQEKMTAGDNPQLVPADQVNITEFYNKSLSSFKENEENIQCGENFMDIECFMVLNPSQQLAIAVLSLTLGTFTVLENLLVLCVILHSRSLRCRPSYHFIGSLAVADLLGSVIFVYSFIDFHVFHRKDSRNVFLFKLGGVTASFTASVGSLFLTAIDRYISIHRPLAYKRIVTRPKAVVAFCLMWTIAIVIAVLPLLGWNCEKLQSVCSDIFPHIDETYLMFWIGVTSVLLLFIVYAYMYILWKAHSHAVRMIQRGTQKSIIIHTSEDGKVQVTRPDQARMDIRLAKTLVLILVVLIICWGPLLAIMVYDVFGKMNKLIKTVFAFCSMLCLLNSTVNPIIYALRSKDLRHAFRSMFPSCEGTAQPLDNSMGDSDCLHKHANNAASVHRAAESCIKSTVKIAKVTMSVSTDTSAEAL
Sequence of Cannabinoid receptor (Homo sapiens) (P21554 whole entry, looked up): as the sequence (P21554 whole entry) above
Sequence of Cannabinoid receptor (Homo sapiens) (P34972 whole entry, looked up): as the sequence (P34972 whole entry) above

For the compound `COc1ccc(C(=O)N[C@@H](C)c2ccc(S(=O)(=O)c3ccc(OC)cc3S(=O)(=O)c3ccc(OC)cc3)cc2)cc1`, the Ki in test [1] worked out at 1260 nM; in test [2], 1170 nM. Moreover, the Selectivity in test [3] is 0.9.
For `COc1ccc(S(=O)(=O)c2cc(OC)ccc2S(=O)(=O)c2ccc([C@H](C)NC(=O)C(C)(C)C)cc2)cc1`, the Ki in test [1] was 38.6 nM; in test [2], 2310 nM. In test [3], this compound yielded a Selectivity of 60.
As to `COc1ccc(S(=O)(=O)c2cc(OC)ccc2S(=O)(=O)c2ccc([C@H](C)NC(=O)Cc3ccccc3)cc2)cc1`, the Ki in test [1] was found to be 412 nM; in test [2], 478 nM. In test [3], this compound displayed a Selectivity of 1.2.
`COc1ccc(S(=O)(=O)c2cc(OC)ccc2S(=O)(=O)c2ccc([C@H](C)NC(=O)Nc3ccc(C)cc3)cc2)cc1`: the Ki in test [1] is 802 nM; in test [2], 100000 nM. The compound further displayed a Selectivity in test [3] of 125.
With `COc1ccc(S(=O)(=O)c2cc(OC)ccc2S(=O)(=O)c2ccc([C@H](C)NS(=O)(=O)c3ccc(C)cc3)cc2)cc1`, the Ki came to 495 nM in test [1] and 1920 nM in test [2]. The compound also had a Selectivity in test [3] of 3.9.
The matching figures for `COc1ccc(S(=O)(=O)c2cc(OC)ccc2S(=O)(=O)c2ccc([C@H](C)NC(=O)C(F)(F)F)cc2)cc1`: 0.3 nM, 235 nM and 783.
Taken in the same sequence, the figures for `COc1ccc(S(=O)(=O)c2cc(OC)ccc2S(=O)(=O)c2ccc([C@H](C)NC(=O)c3ccc(Cl)c(Cl)c3)cc2)cc1` were 167 nM, 84 nM and 0.5.
On to `COc1ccc(S(=O)(=O)c2cc(OC)ccc2S(=O)(=O)c2ccc([C@H](C)NS(=O)(=O)Cc3ccccc3)cc2)cc1`, for which the Ki in test [1] turned out to be 160 nM; in test [2], 79 nM. The Selectivity in test [3] is 0.5.
For the compound `COc1ccc(S(=O)(=O)c2cc(OC)ccc2S(=O)(=O)c2ccc([C@H](C)NC(C)=O)cc2)cc1`, the Ki in test [1] is 7.7 nM; in test [2] it was 1780 nM. The Selectivity in test [3] turned out to be 231.
The matching figures for `CCC(=O)N[C@@H](C)c1ccc(S(=O)(=O)c2ccc(OC)cc2S(=O)(=O)c2ccc(OC)cc2)cc1`: 29 nM, 3560 nM and 122.
With `CCCC(=O)N[C@@H](C)c1ccc(S(=O)(=O)c2ccc(OC)cc2S(=O)(=O)c2ccc(OC)cc2)cc1`, the results for the Ki in test [1] and in test [2] were 6.2 nM and 1170 nM, respectively. In test [3], the Selectivity worked out at 189.
Taken in the same sequence, the figures for `COc1ccc(S(=O)(=O)c2cc(OC)ccc2S(=O)(=O)c2ccc([C@H](C)NC(=O)C3CC3)cc2)cc1` were 15.7 nM, 10600 nM and 676.
Taken in the same sequence, the figures for `CCCCS(=O)(=O)N[C@@H](C)c1ccc(S(=O)(=O)c2ccc(OC)cc2S(=O)(=O)c2ccc(OC)cc2)cc1` were 41 nM, 1130 nM and 27.
On to `COc1ccc(S(=O)(=O)c2cc(OC)ccc2S(=O)(=O)c2ccc([C@H](C)NS(=O)(=O)c3ccccc3)cc2)cc1`, for which the inhibition constant Ki was 239 nM in test [1] and 855 nM in test [2]. In test [3], this compound displayed a Selectivity of 3.6.
The matching figures for `COc1ccc(S(=O)(=O)c2cc(OC)ccc2S(=O)(=O)c2ccc([C@H](C)NC(=O)Nc3ccc(F)cc3)cc2)cc1`: 1140 nM, 17600 nM and 15.
The matching figures for `COc1ccc(S(=O)(=O)c2cc(OC)ccc2S(=O)(=O)c2ccc([C@H](C)NC(=O)c3ccc(C)cc3)cc2)cc1`: 289 nM, 884 nM and 3.
The matching figures for `CCS(=O)(=O)N[C@@H](C)c1ccc(S(=O)(=O)c2ccc(OC)cc2S(=O)(=O)c2ccc(OC)cc2)cc1`: 1 nM, 1970 nM and 1510.
For the compound `COc1ccc(S(=O)(=O)c2cc(OC)ccc2S(=O)(=O)c2ccc([C@H](C)NS(C)(=O)=O)cc2)cc1`, the Ki in test [1] was 0.4 nM; in test [2] it was 905 nM. The compound further gave a Selectivity in test [3] of 2260.
With `CCCNC(=O)N[C@@H](C)c1ccc(S(=O)(=O)c2ccc(OC)cc2S(=O)(=O)c2ccc(OC)cc2)cc1`, the Ki is 495 nM in test [1] and 72100 nM in test [2]. The Selectivity in test [3] came to 145.
Regarding `COc1ccc(S(=O)(=O)c2cc(OC)ccc2S(=O)(=O)c2ccc([C@H](C)NS(=O)(=O)c3ccc(Cl)c(Cl)c3)cc2)cc1`, the values for the inhibition constant (Ki) in test [1] and in test [2] were 2480 nM and 117 nM, respectively. The compound also yielded a Selectivity in test [3] of 0.05.
Take `COc1ccc(S(=O)(=O)c2ccc([C@H](C)NC(=O)C(F)(F)F)cc2)cc1`: affinity in test [1] was put at a Ki of 31 nM. This counts as double-digit nanomolar.
`COc1ccc(C(=O)c2c(C)n(CCN3CCOCC3)c3cc(I)ccc23)cc1`: in test [4], the affinity corresponds to a Ki of 31.2 nM. In other words, the double-digit nanomolar range.
